The source of these data is ChEMBL document CHEMBL4177624, “Rationally designed hecogenin thiosemicarbazone analogs as novel MEK inhibitors for the control of breast malignancies” (Bioorg Med Chem, 2017).

What all share (format): functional, cell-based
Test [1] concerns MDA-MB-468. As to the kind of experiment: Antiproliferative activity against human MDA-MB-468 cells after 72 hrs by MTT assay. The following applies: MDA-MB-468, 72 h. The gist of the method:
(§1)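 Six human breast carcinoma lines of differing molecular and phenotypic character were each exposed to a range of concentrations for 72 h. Proliferation was read by MTT. Results are given as mean percent viability, with IC₅₀ ± SEM calculated per cell line.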
For orientation: Tetrazolium dyes change colour on reduction, which living cells bring about.

Test [2] concerns SK-BR-3. As to the kind of experiment: Antiproliferative activity against human SKBR3 cells after 72 hrs by MTT assay. The following applies: SK-BR-3, 72 h. The gist of the method: as §1
Test [3] deals with MDA-MB-231. Kind of test: Antiproliferative activity against human MDA-MB-231 cells after 72 hrs by MTT assay. The following applies: MDA-MB-231, 72 h. The gist of the method:
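MDA-MB-231 triple-negative breast cancer cells were exposed to a range of concentrations for 72 h. Proliferation was read by MTT. Results are given as mean percent viability versus concentration, with IC₅₀ ± SEM calculated from the curve.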

Test [4] deals with MCF7. As to the kind of experiment: Antiproliferative activity against human MCF7 cells after 72 hrs by MTT assay. The settings on record: MCF7, 72 h. An outline of the steps: as §1
Test [5] deals with T47D. Kind of test: Antiproliferative activity against human T47D cells after 72 hrs by MTT assay. The gist of the method: as §1
Test [6] deals with BT-474. Kind of test: Antiproliferative activity against human BT474 cells after 72 hrs by MTT assay. The following applies: BT-474, 72 h. The gist of the method: as §1

The term IC50 denotes the concentration that inhibits the measured activity by half. A higher IC50 goes with weaker potency. As to `C[C@@H]1CC[C@@]2(OC1)O[C@H]1C[C@H]3[C@@H]4CC[C@H]5C[C@@H](OC(=O)c6ccc([N+](=O)[O-])cc6)CC[C@]5(C)[C@H]4CC(=O)[C@]3(C)[C@H]1[C@@H]2C`, the IC50 in test [1] is greater than 40 µM; in test [2] it was 34.9 µM; in test [3], 25.3 µM; in test [4], 32.4 µM; in test [5], greater than 40 µM; in test [6], greater than 40 µM.
As to `C[C@@H]1CC[C@@]2(OC1)O[C@H]1C[C@H]3[C@@H]4CC[C@H]5C[C@@H](O)CC[C@]5(C)[C@H]4C/C(=N\NC(=S)Nc4ccc(Cl)cc4Cl)[C@]3(C)[C@H]1[C@@H]2C`, the IC50 came to 8 µM in test [1]; 8.8 µM in test [2]; 7.5 µM in test [3]; 7.9 µM in test [4]; 9.5 µM in test [5]; 9 µM in test [6].
With `Cc1cccc(C)c1NC(=S)N/N=C1\C[C@H]2[C@@H](CC[C@H]3C[C@@H](O)CC[C@@]32C)[C@@H]2C[C@@H]3O[C@]4(CC[C@@H](C)CO4)[C@@H](C)[C@@H]3[C@@]12C`, the IC50 came out at 2.8 µM in test [1]; 2.9 µM in test [2]; 2.3 µM in test [3]; 2.5 µM in test [4]; 4.2 µM in test [5]; 3.2 µM in test [6].
As to `C[C@@H]1CC[C@@]2(OC1)O[C@H]1C[C@H]3[C@@H]4CC[C@H]5C[C@@H](O)CC[C@]5(C)[C@H]4C/C(=N\NC(=S)Nc4ccccc4C(F)(F)F)[C@]3(C)[C@H]1[C@@H]2C`, the IC50 worked out at 2.7 µM in test [1]; 2.1 µM in test [2]; 2.1 µM in test [3]; 2.2 µM in test [4]; 2.4 µM in test [5]; 3.1 µM in test [6].
Take `C[C@@H]1CC[C@@]2(OC1)O[C@H]1C[C@H]3[C@@H]4CC[C@H]5C[C@@H](OC(=O)c6ccco6)CC[C@]5(C)[C@H]4CC(=O)[C@]3(C)[C@H]1[C@@H]2C`: the half-inhibitory concentration (IC50) in test [1], in test [2], in test [3], in test [4], in test [5] and in test [6] was greater than 40 µM in each case.
With `C[C@@H]1CC[C@@]2(OC1)O[C@H]1C[C@H]3[C@@H]4CC[C@H]5C[C@@H](O)CC[C@]5(C)[C@H]4C/C(=N\NC(=O)Nc4cccc(C(F)(F)F)c4)[C@]3(C)[C@H]1[C@@H]2C`, the IC50 was determined as 15.3 µM in test [1]; 15.7 µM in test [2]; 14 µM in test [3]; 13.8 µM in test [4]; 20.9 µM in test [5]; 19.2 µM in test [6].
Regarding `Cc1ccc(S(=O)(=O)NC(=O)N/N=C2\C[C@H]3[C@@H](CC[C@H]4C[C@@H](O)CC[C@@]43C)[C@@H]3C[C@@H]4O[C@]5(CC[C@@H](C)CO5)[C@@H](C)[C@@H]4[C@@]23C)cc1`, the IC50 was 36.4 µM in test [1]; 31 µM in test [2]; 28 µM in test [3]; 29.3 µM in test [4]; greater than 40 µM in test [5]; greater than 40 µM in test [6].
As for `C[C@@H]1CC[C@@]2(OC1)O[C@H]1C[C@H]3[C@@H]4CC[C@H]5C[C@@H](O)CC[C@]5(C)[C@H]4C/C(=N\NC(=S)Nc4ccc(Oc5ccccc5)cc4)[C@]3(C)[C@H]1[C@@H]2C`, the IC50 in test [1] is 30.8 µM; in test [2], 29 µM; in test [3] it was 28.1 µM; in test [4], 27 µM; in test [5] it was greater than 40 µM; in test [6] it was 31.2 µM.
With `C[C@@H]1CC[C@@]2(OC1)O[C@H]1C[C@H]3[C@@H]4CC[C@H]5C[C@@H](O)CC[C@]5(C)[C@H]4C/C(=N\NC(=S)Nc4ccccc4[N+](=O)[O-])[C@]3(C)[C@H]1[C@@H]2C`, the IC50 is 6.1 µM in test [1]; 5.5 µM in test [2]; 4.3 µM in test [3]; 5 µM in test [4]; 9 µM in test [5]; 6.9 µM in test [6].
As to `C[C@@H]1CC[C@@]2(OC1)O[C@H]1C[C@H]3[C@@H]4CC[C@H]5C[C@@H](OC(=O)c6ccc(C#N)cc6)CC[C@]5(C)[C@H]4CC(=O)[C@]3(C)[C@H]1[C@@H]2C`, the IC50 is 32.6 µM in test [1]; 34.7 µM in test [2]; 25.7 µM in test [3]; 33.2 µM in test [4]; greater than 40 µM in test [5]; 35 µM in test [6].
For `C[C@@H]1CC[C@@]2(OC1)O[C@H]1C[C@H]3[C@@H]4CC[C@H]5C[C@@H](O)CC[C@]5(C)[C@H]4C/C(=N\NC(=O)Nc4cccc(Cl)c4)[C@]3(C)[C@H]1[C@@H]2C`, the IC50 in test [1] was found to be 10.9 µM; in test [2] it was 9.8 µM; in test [3], 10 µM; in test [4] it was 9.7 µM; in test [5], 13 µM; in test [6], 12 µM.
